# Data from PubChem BioAssay AID463080 (The Scripps Research Institute Molecular Screening Center, 2010).
# Biological target: Wee1-like protein kinase (Homo sapiens) (UniProt P30291)
# Assay: WEE1 degradation inhibition, concentration series – cell-based, HeLa, WEE1K328M-luciferase, luminescence, assay provider, late-stage follow-up (AID 463080)
# Settings: HeLa WEE1K328M-luciferase stabilization
# Procedure, shortened: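 test system = HeLa cells transiently expressing kinase-dead WEE1 K328M–luciferase fusion | timing = compound exposure 20 h at 37 °C, 48 h post-transfection | detection = lytic luciferase luminescence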
# Wee1-like protein kinase (Homo sapiens), sequence (P30291 whole entry K328M): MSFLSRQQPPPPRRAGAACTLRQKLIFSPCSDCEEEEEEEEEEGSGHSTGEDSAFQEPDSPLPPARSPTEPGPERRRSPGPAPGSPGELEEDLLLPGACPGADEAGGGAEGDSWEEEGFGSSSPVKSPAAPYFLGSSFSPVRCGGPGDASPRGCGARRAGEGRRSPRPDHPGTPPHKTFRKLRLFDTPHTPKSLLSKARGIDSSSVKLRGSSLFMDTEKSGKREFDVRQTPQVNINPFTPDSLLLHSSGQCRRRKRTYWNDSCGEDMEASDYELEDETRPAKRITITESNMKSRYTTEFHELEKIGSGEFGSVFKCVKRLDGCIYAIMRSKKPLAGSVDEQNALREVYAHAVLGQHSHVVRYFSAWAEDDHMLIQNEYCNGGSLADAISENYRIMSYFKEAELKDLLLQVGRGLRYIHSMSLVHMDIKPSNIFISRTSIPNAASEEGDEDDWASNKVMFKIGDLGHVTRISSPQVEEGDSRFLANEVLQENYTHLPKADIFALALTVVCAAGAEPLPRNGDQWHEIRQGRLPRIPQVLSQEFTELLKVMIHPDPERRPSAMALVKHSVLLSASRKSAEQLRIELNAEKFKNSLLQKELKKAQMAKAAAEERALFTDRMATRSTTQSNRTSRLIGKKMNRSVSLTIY
row,EC50 [nM],Structure (SMILES)
1,201,CC(C)n1cnc2c(NCc3nc4c([N+](=O)[O-])cccc4[nH]3)nc(N3CCOCC3)nc21
2,164,Clc1ccc2nc(CNc3nc(N4CCOCC4)nc4c3ncn4-c3ccsc3)[nH]c2c1
3,207,CCOC(=O)c1cccc2[nH]c(CNc3nc(N4CCOCC4)nc4c3ncn4-c3ccsc3)nc12
4,40,O=[N+]([O-])c1cccc2[nH]c(CNc3nc(N4CCOCC4)nc4c3ncn4-c3ccsc3)nc12
5,624,c1ccc2[nH]c(CNc3nc(N4CCOCC4)nc4c3ncn4-c3ccsc3)nc2c1
